The source of these data is ChEMBL document CHEMBL1671848, “In Vitro and In Vivo Osteogenic Activity of Largazole” (ACS Med Chem Lett, 2011).

Data set [1] has as its system C2C12. In words: Inhibition of HDAC in mouse C2C12 cells at 5 to 100 nM after 24 hrs by fluorescence assay. Type of data set: cell-based. The procedure, abridged:
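Total HDAC activity in intact C2C12 cells, 4 × 10^3 cells/well, cultured 24 h, pretreated with compound 1 h, then incubated with fluorogenic deacetylase Lysyl substrate; HDAC activity read by fluorescence per kit protocol.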

The test system of data set [2] is C2C12. Description: Osteogenic activity in mouse C2C12 cells assessed as increase of BMP7 mRNA expression at up to 50 nM after 6 days by RT-PCR analysis. Type of data set: functional, cell-based. The procedure, abridged: (§1)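 Quantitative real-time PCR of mRNA from C2C12 cells, 1 × 10^6 cells per 60-mm plate, treated 6 days; rhBMP-2 at 300 ng/mL served as reference osteoblastogenesis inducer.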

For data set [3], the system named is Mus musculus. Description: Osteogenic activity in mouse assessed as induction of woven bone formation at 10 uM administered with collagen sponges in calvarial bone after 3 weeks. Type of data set: functional, organism-based. The procedure, abridged: (§2)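 Collagen sponges holding 5 μL of compound solution or PBS vehicle placed onto mouse calvarial bones; after 3-week implantation calvariae removed, fixed, decalcified, paraffin-embedded and sectioned for histology of woven bone formation.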

The subject of data set [4] is C2C12. Description: Osteogenic activity in mouse C2C12 cells assessed as increase of Runx2 mRNA expression at 50 nM after 6 days by RT-PCR analysis relative to control. Type of data set: functional. A digest of the protocol:
as §1

The test system of data set [5] is C2C12. Description: Osteogenic activity in mouse C2C12 cells assessed as increase of BMP4 mRNA expression at up to 50 nM after 6 days by RT-PCR analysis. Type of data set: functional, cell-based. The procedure, abridged:
as §1

For another data set, the species on record is Oryctolagus cuniculus. Description: Osteogenic activity in rabbit calvarial bone fracture healing model assessed as bone formation at 100 to 200 nM after 4 weeks. Type of data set: functional.
In data set [6] the test system is C2C12. Description: Inhibition of HDAC in mouse C2C12 cells assessed as increase of acetylated histone level after 24 hrs by Western blotting. Type of data set: cell-based. The procedure, abridged:
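C2C12 cells, 2 × 10^6 cells per 100-mm plate, cultured 24 h, then treated 24 h; protein extracts analysed for hyperacetylated histones by Western blot with actin as loading control.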
A general note: Immunoblotting shows a protein as a band on a membrane.

The test system of data set [7] is C2C12. Description: Cytotoxicity against mouse C2C12 cells up to 100 uM after 3 days. Type of data set: cell-based. As to conditions: c2c12, 72 h.
The test system of data set [8] is C2C12. Description: Osteogenic activity in mouse C2C12 cells assessed as inhibition of multinucleated osteoclasts formation after 6 days. Type of data set: functional, cell-based.
Data set [9] has as its system C2C12. Description: Osteogenic activity in mouse C2C12 cells assessed as increase of BMP6 mRNA expression at up to 50 nM after 6 days by RT-PCR analysis. Type of data set: functional, cell-based. A digest of the protocol:
as §1

Data set [10] has as its system C2C12. In words: Induction of osteoblast differentiation in mouse C2C12 cells assessed as increase of alkaline phosphatase expression after 6 days. Type of data set: functional, cell-based. A digest of the protocol: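 C2C12 cells, 4 × 10^3 cells/well, cultured 24 h, then treated for 6 days with medium changed every 3 days; osteoblast differentiation assessed by alkaline phosphatase staining.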

Data set [11] deals with C2C12. Description: Osteogenic activity in mouse C2C12 cells assessed as increase of BMP9 mRNA expression at up to 50 nM after 6 days by RT-PCR analysis. Type of data set: functional, cell-based. A digest of the protocol:
as §1

The test system of data set [12] is C2C12. Description: Osteogenic activity in mouse C2C12 cells assessed as increase of BMP2 mRNA expression at up to 50 nM after 6 days by RT-PCR analysis. Type of data set: functional, cell-based. The procedure, abridged:
as §1

Data set [13] concerns C2C12. In words: Induction of osteoblast differentiation in mouse C2C12 cells assessed as increase of osteopontin expression up to 100 nM after 6 days. Type of data set: functional, cell-based.
Data set [14] relates to Mus musculus. Description: Osteogenic activity in mouse assessed as induction of woven bone formation at 50 uM administered with collagen sponges in calvarial bone after 3 weeks. Type of data set: functional, organism-based. A digest of the protocol:
as §2

Data set [15] has as its target Runt-related transcription factor 2 (Mus musculus) (UniProt Q08775). Description: Activation of Runx2 activity in mouse C2C12 cells at 50 nM after 24 hrs by luciferase reporter gene assay relative to control. Type of data set: cell-based. The procedure, abridged:
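6×OSE2-luc plasmid-transfected C2C12 cells, 4 × 10^3 cells/well, cultured 1 day, then 1 day in DMEM with 5% FBS with or without compound; Runx2 activation read as luciferase activity.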

Active and inactive are the calls of the source. The calls are words filed in the database; no cut-off is given here.

Runt-related transcription factor 2 (Mus musculus), sequence (Q08775 whole entry): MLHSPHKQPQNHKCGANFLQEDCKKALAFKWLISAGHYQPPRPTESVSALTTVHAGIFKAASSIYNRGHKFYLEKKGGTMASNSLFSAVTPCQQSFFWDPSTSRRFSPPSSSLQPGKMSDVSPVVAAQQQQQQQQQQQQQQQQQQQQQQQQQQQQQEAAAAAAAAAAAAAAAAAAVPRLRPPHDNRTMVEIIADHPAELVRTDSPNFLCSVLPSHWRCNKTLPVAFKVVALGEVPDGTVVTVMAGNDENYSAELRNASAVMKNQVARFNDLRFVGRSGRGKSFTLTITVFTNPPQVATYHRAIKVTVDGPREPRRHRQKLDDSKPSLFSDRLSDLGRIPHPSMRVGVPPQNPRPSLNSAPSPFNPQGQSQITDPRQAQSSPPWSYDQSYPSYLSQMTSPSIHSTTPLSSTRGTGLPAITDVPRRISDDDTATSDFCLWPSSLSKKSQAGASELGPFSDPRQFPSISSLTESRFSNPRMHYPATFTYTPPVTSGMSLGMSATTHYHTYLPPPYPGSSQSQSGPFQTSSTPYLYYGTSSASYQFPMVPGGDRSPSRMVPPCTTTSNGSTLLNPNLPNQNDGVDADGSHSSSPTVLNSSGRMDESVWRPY

Regarding `CCCCCCCC(=O)SCC/C=C/[C@@H]1CC(=O)NCc2nc(cs2)C2=N[C@@](C)(CS2)C(=O)N[C@@H](C(C)C)C(=O)O1` [LARGAZOLE], the inhibition entry in the data set on C2C12 [1] was “Active”. Further, the result in the data set with C2C12 [2], with Mus musculus [3], in the data set with C2C12 [5], in the data set listed under Oryctolagus cuniculus, in the data set with C2C12 [8] and with C2C12 [9] was Active. Further, the result with C2C12 [10], in the data set with C2C12 [11], with C2C12 [12], in the data set on C2C12 [13] and in the data set on Mus musculus [14] was Active. Besides, the entries for the “fold change (FC)” value (in the data set on C2C12 [4]; in data set [15]) were 3 and 29, respectively. Also, the inhibition entry in the data set on C2C12 [6] is “Dose-dependent effect”. Besides, the Activity entry in the data set on C2C12 [7] is listed as “Non-toxic”.
